# Experiments:
# [1] = tested on: Plasmodium falciparum; assay: Antiplasmodial activity against chloroquine-sensitive Plasmodium falciparum 3D7 assessed as reduction in parasitic LDH activity after 48 hrs by Malstat reagent based […] method; type: functional; conditions: 3D7, 48 h
# Outline: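 Unsynchronized P. falciparum 3D7 at 0.5% parasitemia and 1% hematocrit in RPMI with 3% Albumax II. Exposed to 100, 25, 6.25 and 1.56 µg/mL for 48 h at 37 °C under 90% N2/5% CO2/5% O2. After three freeze-thaw cycles, LDH measured with Malstat and NBT/PES, 1 h in the dark, read at 650 nm. IC50 by Probit; triplicate, ≥2 experiments.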
# [2] = tested on: Klebsiella pneumoniae; assay: Antibacterial activity against carbapenemase positive Klebsiella pneumoniae BAA 1705 after 24 hrs by resazurin dye based microdilution assay; type: functional; conditions: BAA 1705, 24 h
# Outline: (§1)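 MIC taken as the lowest concentration giving visible inhibition and/or by resazurin (1 mg/mL). Gentamicin was the control. Run in duplicate, repeated at least three times.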
# [3] = tested on: Candida albicans; assay: Growth inhibition of Candida albicans ATCC 10231 at 125 ug/ml incubated for 48 hrs under dark condition by broth microdilution method relative to control; type: functional; conditions: ATCC 10231, 48 h, read-out: GI
# Outline: (§2)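 CLSI M27-A3 broth microdilution in RPMI-1640, DMSO ≤1%. Inoculum 1-5 × 10^3 CFU/mL. Incubated 48 h at 30 °C, dark. % inhibition = 100 − (OD405 test − sterility control)/(OD405 growth control − sterility control), with growth and sterility control wells. Triplicate.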
# [4] = tested on: Klebsiella pneumoniae; assay: Antibacterial activity against ESBL positive Klebsiella pneumoniae ATCC 700603 after 24 hrs by resazurin dye based microdilution assay; type: functional; conditions: Klebsiella pneumoniae, 700603, 24 h; outline: as §1
# [5] = tested on: Leishmania panamensis; assay: Antileshmanial activity against EpiR/GFP fused Leishmania panamensis MHOM/CO/87/UA140 intracellular amastigotes infected in human […] cells after 72 hrs by flow cytometric method; type: functional, cell-based; conditions: MHOM/CO/87/UA140, 72 h
# Outline: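 PMA-treated U-937 cells (3 × 10^5 cells/mL) infected with stationary-phase GFP L. panamensis promastigotes (15:1), 3 h at 34 °C, then washed. After 24 h, compounds added at 50, 12.5, 3.125 and 0.78 µg/mL for 72 h at 37 °C. EC50 by Probit; triplicate, two experiments.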
# [6] = tested on: Staphylococcus aureus; assay: Antibacterial activity against vancomycin-intermediate Staphylococcus aureus after 24 hrs by resazurin dye based microdilution assay; type: functional; outline: as §1
# [7] = tested on: Candida albicans; assay: Antifungal activity against Candida albicans ATCC 10231 incubated for 48 hrs under dark condition by broth microdilution method; type: functional; conditions: ATCC 10231, 48 h
# Outline: (§3)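 CLSI M27-A3 broth microdilution in RPMI-1640, DMSO ≤1%, compounds at 250-0.98 µg/mL final. Inoculum 1-5 × 10^3 CFU/mL. Incubated 48 h at 30 °C in a moist dark chamber, read at OD405. MIC80 and MIC50 taken from % inhibition dose-response curves (mean ± SEM, triplicate). Amphotericin B was the positive control.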
# [8] = tested on: Candida albicans; assay: Growth inhibition of Candida albicans ATCC 10231 at 15.62 ug/ml incubated for 48 hrs under dark condition by broth microdilution method relative to control; type: functional; conditions: ATCC 10231, 48 h, read-out: GI; outline: as §2
# [9] = tested on: Cryptococcus neoformans; assay: Antifungal activity against Cryptococcus neoformans ATCC 32264 incubated for 48 hrs under dark condition by broth microdilution method; type: functional; conditions: ATCC 32264, 48 h; outline: as §3
# [10] = tested on: Cryptococcus neoformans; assay: Growth inhibition of Cryptococcus neoformans ATCC 32264 at 250 ug/ml incubated for 48 hrs under dark condition by broth microdilution method relative to control; type: functional; conditions: ATCC 32264, 48 h, read-out: GI; outline: as §2
# [11] = tested on: Cryptococcus neoformans; assay: Growth inhibition of Cryptococcus neoformans ATCC 32264 at 62.5 ug/ml incubated for 48 hrs under dark condition by broth microdilution method relative to control; type: functional; conditions: ATCC 32264, 48 h, read-out: GI; outline: as §2
# [12] = tested on: Candida albicans; assay: Growth inhibition of Candida albicans ATCC 10231 at 62.5 ug/ml incubated for 48 hrs under dark condition by broth microdilution method relative to control; type: functional; conditions: ATCC 10231, 48 h, read-out: GI; outline: as §2
# [13] = tested on: Cryptococcus neoformans; assay: Growth inhibition of Cryptococcus neoformans ATCC 32264 at 31.25 ug/ml incubated for 48 hrs under dark condition by broth microdilution method relative to control; type: functional; conditions: ATCC 32264, 48 h, read-out: GI; outline: as §2
# [14] = tested on: Neisseria gonorrhoeae; assay: Antibacterial activity against beta lactamase positive Neisseria gonorrhoeae ATCC 31426 by oxidase test; type: functional
# Outline: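 Agar dilution MIC on GC agar with 1% isovitalex containing increasing compound concentrations. Plates inoculated with about 1×10^4 CFU (5 µL). MIC is the lowest concentration that inhibited growth, with growth confirmed by oxidase test. Run in duplicate, repeated at least three times.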
# [15] = tested on: Staphylococcus aureus; assay: Antibacterial activity against methicillin-sensitive Staphylococcus aureus ATCC 25923 after 24 hrs by resazurin dye based microdilution assay; type: functional; conditions: ATCC 25923, 24 h; outline: as §1
# [16] = tested on: Trypanosoma cruzi; assay: Antitrypanosomal activity against Trypanosoma cruzi Tulahuen intracellular amastigote harboring LacZ infected in human U937 cells after 72 hrs by CPRG/Nonidet reagent based spectrophotometric method; type: functional, cell-based; conditions: U-937, 72 h
# Outline: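 U-937 cells at 2.5 × 10^5 cells/mL in RPMI-1640 with 10% serum and 0.1 µg/mL PMA were infected with β-galactosidase-transfected Tulahuen epimastigotes at 5 parasites per cell. Infected cells were exposed to 50, 12.5, 3.125 and 0.78 µg/mL for 72 h. CPRG (100 uM) and 0.1% Nonidet P-40 were added for 3 h, read at 570 nm. EC50 by Probit. Triplicate, at least two experiments; benznidazole as reference.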
# [17] = tested on: Candida albicans; assay: Growth inhibition of Candida albicans ATCC 10231 at 250 ug/ml incubated for 48 hrs under dark condition by broth microdilution method relative to control; type: functional; conditions: ATCC 10231, 48 h, read-out: GI; outline: as §2
# [18] = tested on: Candida albicans; assay: Growth inhibition of Candida albicans ATCC 10231 at 31.25 ug/ml incubated for 48 hrs under dark condition by broth microdilution method relative to control; type: functional; conditions: ATCC 10231, 48 h, read-out: GI; outline: as §2
# [19] = tested on: Cryptococcus neoformans; assay: Growth inhibition of Cryptococcus neoformans ATCC 32264 at 15.62 ug/ml incubated for 48 hrs under dark condition by broth microdilution method relative to control; type: functional; conditions: ATCC 32264, 48 h, read-out: GI; outline: as §2
# [20] = tested on: Candida albicans; assay: Growth inhibition of Candida albicans ATCC 10231 at 3.4 ug/ml incubated for 48 hrs under dark condition by broth microdilution method relative to control; type: functional; conditions: ATCC 10231, 48 h, read-out: GI
# [21] = tested on: Cryptococcus neoformans; assay: Growth inhibition of Cryptococcus neoformans ATCC 32264 at 3.4 ug/ml incubated for 48 hrs under dark condition by broth microdilution method relative to control; type: functional; conditions: ATCC 32264, 48 h, read-out: GI
# [22] = tested on: Candida albicans; assay: Growth inhibition of Candida albicans ATCC 10231 at 7.8 ug/ml incubated for 48 hrs under dark condition by broth microdilution method relative to control; type: functional; conditions: ATCC 10231, 48 h, read-out: GI; outline: as §2
# [23] = tested on: Cryptococcus neoformans; assay: Growth inhibition of Cryptococcus neoformans ATCC 32264 at 7.8 ug/ml incubated for 48 hrs under dark condition by broth microdilution method relative to control; type: functional; conditions: ATCC 32264, 48 h, read-out: GI; outline: as §2
# [24] = tested on: Cryptococcus neoformans; assay: Growth inhibition of Cryptococcus neoformans ATCC 32264 at 125 ug/ml incubated for 48 hrs under dark condition by broth microdilution method relative to control; type: functional; conditions: ATCC 32264, 48 h, read-out: GI; outline: as §2
# [25] = tested on: U-937; assay: Cytotoxicity against human U937 cells after 72 hrs by MTT assay; type: cell-based; conditions: u-937, 72 h
# Outline: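 Exponentially growing U-937 at 1 × 10^5 cells/mL in RPMI-1640 with 10% FBS were exposed to 200, 50, 12.5 and 3.125 µg/mL for 72 h at 37 °C, 5% CO2. MTT for 3 h, stopped with isopropanol/SDS, formazan read at 570 nm, blank-corrected. LC50 by Probit from % viability against untreated cells. Triplicate, at least two independent experiments.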
# [26] = tested on: Staphylococcus aureus; assay: Antibacterial activity against methicillin-resistant Staphylococcus aureus ATCC 43300 after 24 hrs by resazurin dye based microdilution assay; type: functional; conditions: ATCC 43300, 24 h
# Outline: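 Broth microdilution in Mueller Hinton broth, inoculum 5 × 10^5 – 8 × 10^5. Compound stocks diluted in MHB with 5% DMSO and 0.1% Tween 80. Incubation 24 h at 35-37 °C. MIC is the lowest concentration with visible growth inhibition and/or by resazurin (1 mg/mL) read-out. Gentamicin as control. Run in duplicate, replicated at least three times.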
# [27] = tested on: Pseudomonas aeruginosa; assay: Antibacterial activity against Pseudomonas aeruginosa ATCC 27853 after 24 hrs by resazurin dye based microdilution assay; type: functional; conditions: ATCC 27853, 24 h; outline: as §1
# [28] = tested on: Escherichia coli; assay: Antibacterial activity against Escherichia coli ATCC 25922 after 24 hrs by resazurin dye based microdilution assay; type: functional; conditions: ATCC 25922, 24 h; outline: as §1
structure (smiles),measurement,setting,value
CC(=O)N1N=C(c2ccc(Br)cc2)CC1c1cccc(Nc2ccnc3cc(Cl)ccc23)c1 (stereo not given),EC50,[1],50.1 µg/mL
same,MIC,[2],> 1000 µg/mL
same,inhibition of growth at 125 µg/mL,[3],27.9%
same,MIC,[4],> 1000 µg/mL
same,EC50,[5],3.66 µg/mL
same,MIC,[6],> 1000 µg/mL
same,MIC50,[7],≥ 250 µg/mL
same,MIC80,[7],≥ 250 µg/mL
same,inhibition of growth at 15.62 µg/mL,[8],15%
same,MIC50,[9],250 µg/mL
same,MIC80,[9],≥ 250 µg/mL
same,inhibition of growth at 250 µg/mL,[10],71.2%
same,inhibition of growth at 62.5 µg/mL,[11],23.6%
same,inhibition of growth at 62.5 µg/mL,[12],19.1%
same,inhibition of growth at 31.25 µg/mL,[13],19.6%
same,MIC,[14],> 1000 µg/mL
same,MIC,[15],> 1000 µg/mL
same,EC50,[16],3.7 µg/mL
same,inhibition of growth at 250 µg/mL,[17],29.9%
same,inhibition of growth at 31.25 µg/mL,[18],15.7%
same,inhibition of growth at 15.62 µg/mL,[19],18.3%
same,inhibition of growth at 3.4 µg/mL,[20],13.7%
same,inhibition of growth at 3.4 µg/mL,[21],15.4%
same,inhibition of growth at 7.8 µg/mL,[22],13.9%
same,inhibition of growth at 7.8 µg/mL,[23],16.9%
same,inhibition of growth at 125 µg/mL,[24],48.4%
same,LC50,[25],10.2 µg/mL
same,MIC,[26],> 1000 µg/mL
same,MIC,[27],> 1000 µg/mL
same,MIC,[28],> 1000 µg/mL
